Calls of active or inactive are those of the source. The calls are words filed in the database; no cut-off is given here.
Key:
[1] = biological target: Rhodesain (Trypanosoma brucei rhodesiense) (UniProt Q95PM0); assay: Inhibition of Trypanosoma brucei rhodesain expressed in Pichia pastoris at 20 uM using Z-phe-Arg-AMC as substrate preincubated for 1 hr followed by substrate addition by fluorescence assay
Summary of the method: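 Enzyme at 0.8 nM final with compound at 20 μM final, 1 h preincubation in 50 mM sodium acetate pH 5.5 with 2 mM DTT and 0.01% Triton X-100. Z-Phe-Arg-AMC (10 μM) then added. Cleavage rate (RFU/sec) read at 25 °C, ex 355/em 460 nm. E-64 (10 μM) served as 100% inhibition control.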

Trypanosoma brucei [2] = assay: Antitrypanosomal activity against Trypanosoma brucei 427 bloodstream forms assessed as parasitic growth inhibition after 48 hrs by alamar blue assay; assay type: functional, organism-based; conditions: Trypanosoma brucei, 427, 48 h
Summary of the method: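 Bloodstream forms in supplemented HMI-9 medium (10% FBS, 10% Serum Plus, cysteine, hypoxanthine, β-mercaptoethanol, thymidine, pyruvate, bathocuproinesulfonate, Tween 80), 5 × 10³ cells/well, compound exposure 48 h in DMSO. Alamar blue then added, 4 h at 37°C; fluorescence ex 530/em 590 nm. Triplicates; IC50 from 0.3–50 μM range; suramin positive control.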

HepG2 = assay: Cytotoxicity against human HepG2 cells assessed as decrease in cell viability after 72 hrs by MTT assay; assay type: cell-based; conditions: HepG2, 72 h
Summary of the method: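 HepG2 cells kept in DMEM:F12 with 10% FBS, pen/strep and 0.0125% Tween 80 at 37°C, 5% CO2. Cells trypsinized, seeded at 5 × 10⁵ cells/mL and left ~24 h, then given compounds in DMSO for 72 h. Medium replaced with MTT-containing medium for 1.5 h; formazan dissolved in DMSO; A550. Triplicates. Controls: 10% SDS, podophyllotoxin.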

[3] = biological target: Procathepsin L (Homo sapiens) (UniProt P07711); assay: Inhibition of human liver cathepsin L using Z-phe-Arg-AMC as substrate at 0.1 to 125 uM preincubated for 1 hr followed by substrate addition by fluorescence assay
Sequence of Procathepsin L (Homo sapiens) (P07711 114-333 limits assumed): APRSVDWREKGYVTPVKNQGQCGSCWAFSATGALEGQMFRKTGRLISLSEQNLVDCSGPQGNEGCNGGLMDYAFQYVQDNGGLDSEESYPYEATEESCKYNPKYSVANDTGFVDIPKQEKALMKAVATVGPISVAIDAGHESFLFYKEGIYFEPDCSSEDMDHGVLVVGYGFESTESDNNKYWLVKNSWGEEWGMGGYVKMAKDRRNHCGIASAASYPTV
Summary of the method: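 Human liver CatL at 0.58 nM in 400 mM sodium acetate pH 5.5 with 8 mM DTT, 4 mM EDTA and 0.01% Triton X-100. Enzyme and compound preincubated 1 h, then Z-Phe-Arg-AMC (20 μM) added. AMC fluorescence rate read at ex 355/em 460 nm, 25 °C.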

Rhodesain = Rhodesain (Trypanosoma brucei rhodesiense, UniProt Q95PM0); assay: Inhibition of Trypanosoma brucei rhodesain expressed in Pichia pastoris using Z-phe-Arg-AMC as substrate preincubated for 1 hr followed by substrate addition by fluorescence assay
Sequence of Rhodesain (Q95PM0 whole entry): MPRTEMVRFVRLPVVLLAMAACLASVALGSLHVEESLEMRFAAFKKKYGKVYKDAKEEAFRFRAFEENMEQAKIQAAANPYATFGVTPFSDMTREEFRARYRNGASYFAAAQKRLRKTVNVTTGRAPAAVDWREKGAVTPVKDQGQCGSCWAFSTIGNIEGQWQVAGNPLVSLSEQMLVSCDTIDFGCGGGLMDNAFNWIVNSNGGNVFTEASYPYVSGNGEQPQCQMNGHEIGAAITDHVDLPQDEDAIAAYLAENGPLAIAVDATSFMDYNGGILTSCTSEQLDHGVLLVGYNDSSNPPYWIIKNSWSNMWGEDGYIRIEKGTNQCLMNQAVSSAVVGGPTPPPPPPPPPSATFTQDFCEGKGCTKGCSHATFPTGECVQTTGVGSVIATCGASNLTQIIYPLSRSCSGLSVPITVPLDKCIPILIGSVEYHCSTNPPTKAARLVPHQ
Summary of the method: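 Rhodesain at 0.8 nM final was pre-incubated 1 h with compound at 20 μM final in 50 mM sodium acetate pH 5.5, 2 mM DTT, 0.01% Triton X-100. Then 10 μM Z-Phe-Arg-AMC was added, and cleavage was read as RFU/sec at 25 °C (ex 355/em 460 nm). E-64 (10 μM) defined 100% inhibition.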

[4] = biological target: Rhodesain (Trypanosoma brucei rhodesiense) (UniProt Q95PM0); assay: Inhibition of Trypanosoma brucei rhodesain expressed in Pichia pastoris assessed as rato of Kinact to Ki using Z-phe-Arg-AMC as substrate preincubated for 1 hr followed by substrate additon by fluorescence assay
Summary of the method: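 Time-dependent inactivation study: rhodesain mixed with inhibitor (0, 0.06, 0.12, 0.24, 0.97, 3.9 μM) in assay buffer (50 mM sodium acetate pH 5.5, 2 mM DTT, 0.01% Triton X-100). Aliquots drawn every 10 min, assayed with 10 μM Z-Phe-Arg-AMC, RFU/sec followed 7 min at 25 °C (ex 355/em 460 nm). Analysed by pseudo-first-order inhibition plots.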

Trypanosoma brucei [5] = assay: Antitrypanosomal activity against luciferase expressing Trypanosoma brucei STIB795 bloodstream forms infected in NMRI mouse assessed as parasitic growth inhibition at 50 to 100 mg/kg, ip administered for 4 consecutive days starting at 3 days post infection measured at 24 hrs post dose by live imaging analysis; assay type: functional, organism-based
Summary of the method: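 Groups of four female mice, each inoculated ip with 1 × 10⁴ bloodstream forms. Groups: control, 50 mg/kg/day and 100 mg/kg/day. Dosing ip in water plus 10% DMSO began 3 days post-infection. Parasitemia followed by live imaging. Moribund mice euthanized once parasitemia was detected.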

Sequence of Rhodesain (Trypanosoma brucei rhodesiense) (Q95PM0 1-450): as the sequence (Q95PM0 whole entry) above

Row | Compound | inhibition [1] | IC50 (Trypanosoma brucei [2]) [µM] | IC50 (HepG2) [µM] | inhibition [3] | IC50 (Rhodesain) [µM] | Ratio [4] [M⁻¹ s⁻¹] | Activity (Trypanosoma brucei [5])
1 | CC(C)CCC[C@@H](C)[C@H]1CC[C@H]2[C@@H]3CC[C@H]4C[C@@H](OC(=O)Cc5ccc(OC/C=C/S(=O)(=O)c6ccccc6)cc5)CC[C@]4(C)[C@H]3CC[C@]12C | inactive | > 20 | > 20 | – | – | – | –
2 | COc1cc([C@@H]2c3cc4c(cc3[C@H](O)[C@H]3COC(=O)[C@H]23)OCO4)cc(OC)c1OC [PODOFILOX] | – | – | 0.008 | – | – | – | –
3 | C[C@H](OC(=O)Cc1ccc(OC/C=C/S(=O)(=O)c2ccccc2)cc1)c1ccc2ccccc2c1 | inactive | 5.62 | > 20 | – | – | – | –
4 | O=C(Cc1ccc(OC/C=C/S(=O)(=O)c2ccccc2)cc1)Oc1ccc(C2CCCC2)cc1 | inactive | 6.04 | > 20 | – | – | – | –
5 | CC1=C[C@@H](OC(=O)Cc2ccc(OC/C=C/S(=O)(=O)c3ccccc3)cc2)C2C[C@H]1C2(C)C | inactive | > 20 | > 20 | – | – | – | –
6 | CC1(C)[C@H]2CC=C(CCOC(=O)Cc3ccc(OC/C=C/S(=O)(=O)c4ccccc4)cc3)[C@@H]1C2 | inactive | 2.01 | > 80 | – | – | – | –
7 | CC1(C)C2CC=C(CCOC(=O)Cc3ccc(OC/C=C/S(=O)(=O)c4ccccc4)cc3F)C1C2 (configuration not stated) | inactive | 7.03 | > 20 | – | – | – | –
8 | O=C(Cc1ccc(OC/C=C/S(=O)(=O)c2ccccc2)cc1)Oc1ccc(Cc2ccccc2)cc1 | inactive | 1.47 | > 80 | – | – | – | –
9 | O=C(Cc1ccc(OC/C=C/S(=O)(=O)c2ccccc2)cc1)Oc1ccc(C(F)(F)F)cc1 | inactive | > 20 | > 20 | – | – | – | –
10 | C[C@H](NC(=O)Cc1ccc(OC/C=C/S(=O)(=O)c2ccccc2)cc1)c1ccc2ccccc2c1 | inactive | 5.45 | > 20 | – | – | – | –
11 | O=C(Cc1ccc(OC/C=C/S(=O)(=O)c2ccccc2)cc1)Oc1ccc2cc(Br)ccc2c1 | inactive | 2.18 | > 80 | – | – | – | –
12 | O=C(Cc1ccc(OC/C=C/S(=O)(=O)c2ccccc2)cc1)OC1CCC[C@@H]2CCCC[C@H]12 (some centres not stated) | inactive | 5.63 | > 20 | – | – | – | –
13 | CC1(C)C2CC=C(COC(=O)Cc3ccc(OC/C=C/S(=O)(=O)c4ccccc4)cc3)C1C2 (configuration not stated) | inactive | > 20 | > 20 | – | – | – | –
14 | CN1CCC(NC(=O)Cc2ccc(OC/C=C/S(=O)(=O)c3ccccc3)cc2)CC1 | inactive | > 20 | > 20 | – | – | – | –
15 | CCCN1CCC(NC(=O)Cc2ccc(OC/C=C/S(=O)(=O)c3ccccc3)cc2)CC1 | inactive | > 20 | > 20 | – | – | – | –
16 | O=C(Cc1ccc(OC/C=C/S(=O)(=O)c2ccccc2)cc1)NC12CC3CC(CC(C3)C1)C2 | inactive | 11.7 | > 20 | – | – | – | –
17 | CC1(C)[C@@H]2CC[C@@](C)(C2)[C@@H]1OC(=O)Cc1ccc(OC/C=C/S(=O)(=O)c2ccccc2)cc1 | inactive | 4.04 | 11.9 | – | – | – | –
18 | CC1(C)[C@H]2CC=C(CCOC(=O)Cc3ccc(OC/C=C/S(=O)(=O)c4ccccc4)c(Cl)c3)[C@@H]1C2 | inactive | 3.04 | > 80 | – | – | – | –
19 | CC1(C)C2CC[C@]1(C)C(OC(=O)Cc1ccc(OC/C=C/S(=O)(=O)c3ccccc3)cc1)C2 (some centres not stated) | inactive | 7.16 | > 20 | – | – | – | –
20 | CC1(C)C2CC[C@]1(C)C(NC(=O)Cc1ccc(OC/C=C/S(=O)(=O)c3ccccc3)cc1)C2 (some centres not stated) | inactive | 10.8 | > 20 | – | – | – | –
21 | O=C(N[C@H](/C=C/S(=O)(=O)c1ccccc1)CCc1ccccc1)c1cccc2cccnc12 | Active | 5.97 | > 80 | inactive | 0.8 | 99 | –
22 | CC(C)c1ccc(OC(=O)Cc2ccc(OC/C=C/S(=O)(=O)c3ccccc3)cc2)cc1 | inactive | > 20 | > 20 | – | – | – | –
23 | Cc1ccc(C(=O)Nc2ccc(S(=O)(=O)O)c3cc(S(=O)(=O)O)cc(S(=O)(=O)O)c23)cc1NC(=O)c1cccc(NC(=O)Nc2cccc(C(=O)Nc3cc(C(=O)Nc4ccc(S(=O)(=O)O)c5cc(S(=O)(=O)O)cc(S(=O)(=O)O)c45)ccc3C)c2)c1 [SURAMIN] | – | 0.004 | – | – | – | – | –
24 | O=C(Cc1ccc(OC/C=C/S(=O)(=O)c2ccccc2)cc1)Nc1cccc2cccnc12 | inactive | 0.76 | > 80 | – | – | – | inactive
